ChEMBL document CHEMBL1132578, “New peptidic cysteine protease inhibitors derived from the electrophilic alpha-amino acid aziridine-2,3-dicarboxylic acid” (J Med Chem, 1999)

Assays:
[1] = molecular target: T1, Pro-cathepsin H (Homo sapiens, UniProt P09668); test: Compound was evaluated for inhibition constant for the non-time dependent inhibition of Cathepsin H.
T1 sequence (P09668 whole entry): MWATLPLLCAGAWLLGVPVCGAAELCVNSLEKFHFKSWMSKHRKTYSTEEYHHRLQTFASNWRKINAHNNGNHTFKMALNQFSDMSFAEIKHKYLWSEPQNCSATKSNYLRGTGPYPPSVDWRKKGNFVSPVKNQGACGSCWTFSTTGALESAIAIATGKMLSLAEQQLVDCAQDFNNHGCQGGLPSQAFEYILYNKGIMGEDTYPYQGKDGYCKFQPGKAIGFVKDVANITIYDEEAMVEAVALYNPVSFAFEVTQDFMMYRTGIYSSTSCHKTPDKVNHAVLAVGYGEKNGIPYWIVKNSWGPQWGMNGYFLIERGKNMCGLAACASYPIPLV

[2] = molecular target: T2, Papain (Carica papaya) (UniProt P00784); test: pH dependency of inhibition of papain with the compound at pH 5.2 [I] = 17 uM, incubation time = 30 minutes, [S] = 1.49 mM L-BAPA, [E] = 0.5 mg m/L
T2 sequence (whole entry): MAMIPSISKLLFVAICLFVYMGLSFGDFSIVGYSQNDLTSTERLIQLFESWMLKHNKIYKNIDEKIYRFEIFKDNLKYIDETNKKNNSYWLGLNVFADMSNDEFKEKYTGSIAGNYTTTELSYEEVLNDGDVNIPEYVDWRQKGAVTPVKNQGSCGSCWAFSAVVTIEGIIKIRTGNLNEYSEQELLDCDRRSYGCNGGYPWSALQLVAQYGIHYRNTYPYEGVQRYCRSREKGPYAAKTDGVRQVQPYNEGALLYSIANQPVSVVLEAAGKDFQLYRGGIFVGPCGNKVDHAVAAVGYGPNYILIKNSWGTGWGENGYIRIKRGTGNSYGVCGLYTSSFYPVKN
Procedure, shortened: (§1)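 Papain (0.5 mg/mL) with 1.49 mM L-BAPA, with or without 17 µM inhibitor for 30 min, at pH 5.2–8.0 (citrate pH 4–6, phosphate pH 6–8), 25 °C; nitroanilide release read at 405 nm. Activities are means of five assays; percent inhibition compares inhibited and uninhibited activity.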

[3] = molecular target: T2, Papain (Carica papaya); test: pH dependency of inhibition of papain with the compound at pH 6.0 [I] = 17 uM, incubation time = 30 minutes, [S] = 1.49 mM L-BAPA, [E] = 0.5 mg m/L; procedure, shortened: as §1
[4] = molecular target: T2, Papain (Carica papaya); test: pH dependency of inhibition of papain with the compound at pH 6.5 [I] = 17 uM, incubation time = 30 minutes, [S] = 1.49 mM L-BAPA, [E] = 0.5 mg m/L; procedure, shortened: as §1
[5] = molecular target: T2, Papain (Carica papaya); test: pH dependency of inhibition of papain with the compound at pH 7.0 [I] = 17 uM, incubation time = 30 minutes, [S] = 1.49 mM L-BAPA, [E] = 0.5 mg m/L; procedure, shortened: as §1
[6] = molecular target: T2, Papain (Carica papaya); test: pH dependency of inhibition of papain with the compound at pH 8.0 [I] = 17 uM, incubation time = 30 minutes, [S] = 1.49 mM L-BAPA, [E] = 0.5 mg m/L; procedure, shortened: as §1
[7] = molecular target: T2, Papain (Carica papaya); test: pH dependency of inhibition of papain without the compound at pH 5.2 mean values from five assays.; procedure, shortened: as §1
[8] = molecular target: T2, Papain (Carica papaya); test: pH dependency of inhibition of papain without the compound at pH 6.0 mean values from five assays.; procedure, shortened: as §1
[9] = molecular target: T2, Papain (Carica papaya); test: pH dependency of inhibition of papain without the compound at pH 6.5 mean values from five assays.; procedure, shortened: as §1
[10] = molecular target: T2, Papain (Carica papaya); test: pH dependency of inhibition of papain without the compound at pH 7.0 mean values from five assays.; procedure, shortened: as §1
[11] = molecular target: T2, Papain (Carica papaya); test: Percent inhibition of papain by the compound at pH 5.2; conditions: concentration not given here; procedure, shortened: as §1
[12] = molecular target: T2, Papain (Carica papaya); test: Percent inhibition of papain by the compound at pH 6.0; conditions: concentration not given here; procedure, shortened: as §1
[13] = molecular target: T2, Papain (Carica papaya); test: Percent inhibition of papain by the compound at pH 6.5; conditions: concentration not given here; procedure, shortened: as §1
[14] = molecular target: T2, Papain (Carica papaya); test: Percent inhibition of papain by the compound at pH 7.0; conditions: concentration not given here; procedure, shortened: as §1
[15] = molecular target: T2, Papain (Carica papaya); test: Percent inhibition of papain by the compound at pH 8.0; conditions: concentration not given here; procedure, shortened: as §1
[16] = molecular target: T3, Calpain-1 catalytic subunit (Homo sapiens, UniProt P07384); test: Compound was evaluated for inhibition constant for the non-time dependent inhibition of Calpain 1; no inhibition; design: species or system Sus scrofa
T3 sequence (P07384 whole entry): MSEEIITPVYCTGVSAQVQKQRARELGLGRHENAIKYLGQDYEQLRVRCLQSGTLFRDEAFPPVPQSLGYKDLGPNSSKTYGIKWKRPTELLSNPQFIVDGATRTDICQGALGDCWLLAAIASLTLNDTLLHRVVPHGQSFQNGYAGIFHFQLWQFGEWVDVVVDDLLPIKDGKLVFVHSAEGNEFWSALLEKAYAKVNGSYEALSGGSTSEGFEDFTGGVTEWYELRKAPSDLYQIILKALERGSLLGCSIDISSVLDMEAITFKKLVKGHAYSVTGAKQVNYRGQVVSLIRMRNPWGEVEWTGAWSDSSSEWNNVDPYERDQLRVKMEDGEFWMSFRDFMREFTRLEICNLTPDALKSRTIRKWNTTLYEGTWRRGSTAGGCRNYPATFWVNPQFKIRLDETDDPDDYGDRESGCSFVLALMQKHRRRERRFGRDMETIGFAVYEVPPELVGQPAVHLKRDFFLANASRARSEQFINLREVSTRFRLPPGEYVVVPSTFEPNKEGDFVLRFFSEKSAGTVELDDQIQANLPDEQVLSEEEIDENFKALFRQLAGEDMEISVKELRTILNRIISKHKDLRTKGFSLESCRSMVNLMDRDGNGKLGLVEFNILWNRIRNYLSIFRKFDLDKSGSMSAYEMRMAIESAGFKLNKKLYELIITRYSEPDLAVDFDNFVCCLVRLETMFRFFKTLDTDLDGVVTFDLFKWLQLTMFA

[17] = molecular target: T2, Papain (Carica papaya); test: pH dependency of inhibition of papain without the compound at pH 8.0 mean values from five assays.; procedure, shortened: as §1
[18] = molecular target: Cathepsin B (Bos taurus) (UniProt P07688)
[19] = molecular target: Procathepsin L (Homo sapiens) (UniProt P07711); conditions: Paramecium tetraurelia
Chain of Procathepsin L (Homo sapiens) (P07711 114-333 limits assumed): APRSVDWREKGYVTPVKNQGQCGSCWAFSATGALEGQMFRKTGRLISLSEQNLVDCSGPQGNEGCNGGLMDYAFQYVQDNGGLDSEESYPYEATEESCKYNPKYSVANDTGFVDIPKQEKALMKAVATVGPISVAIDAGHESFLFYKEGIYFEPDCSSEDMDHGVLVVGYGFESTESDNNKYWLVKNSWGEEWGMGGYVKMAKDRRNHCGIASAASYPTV

[20] = molecular target: T2, Papain (Carica papaya)
[21] = molecular target: T2, Papain (Carica papaya); remark: listed apart in the source
[22] = molecular target: T2, Papain (Carica papaya); remark: listed apart in the source
[23] = molecular target: T2, Papain (Carica papaya); remark: listed apart in the source
[24] = molecular target: Cathepsin B (Bos taurus) (UniProt P07688); test: Evaluated for second-order rate constants for the inactivation of mammalian lysosomal cathepsin B.
[25] = molecular target: T1, Pro-cathepsin H; test: Inhibition constant for the non time dependent inhibition of Cathepsin H; no inhibition
[26] = molecular target: Procathepsin L (Homo sapiens) (UniProt P07711); test: Evaluated for second-order rate constants for the inactivation of mammalian lysosomal cathepsin L.
[27] = molecular target: T2, Papain (Carica papaya); test: Second-order rate constants for the inactivation of papain (vacuolar plant enzyme)
Procedure, shortened: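 Papain with L-BAPA (405 nm) in 50 mM phosphate pH 6.5, 5 mM EDTA, 5 mM cysteine, or with Z-Phe-Arg-AMC in phosphate pH 6.5 with DTT, EDTA, Brij 35; 25 °C. kobs at 3–7 inhibitor concentrations, continuous or dilution assay; k2nd = ki/Ki, or from linear kobs vs [I] when unsaturated; substrate-corrected (Km 2.5 mM L-BAPA, 0.09 mM Z-Phe-Arg-AMC).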

[28] = molecular target: calpain I; test: Inhibition constant for the non time dependent inhibition of calpain I

CCOC(=O)[C@@H]1[C@@H](C(=O)OCC)N1C(=O)[C@H](Cc1ccccc1)NC(=O)OC(C)(C)C
Ki [1]: 210 µM
Activity [2]: 1.86 mU/mL
Activity [3]: 1.38 mU/mL
Activity [4]: 0.98 mU/mL
Activity [5]: 0.75 mU/mL
Activity [6]: 0.75 mU/mL
Activity [7]: 6.54 mU/mL
Activity [8]: 7.33 mU/mL
Activity [9]: 7.38 mU/mL
Activity [10]: 7.33 mU/mL
inhibition [11]: 71.6%
inhibition [12]: 81.1%
inhibition [13]: 86.7%
inhibition [14]: 89.8%
inhibition [15]: 89.7%
Ki [16]: Not Active
Activity [17]: 7.31 mU/mL
ki/Ki [18]: 2.08 M⁻¹ s⁻¹
ki/Ki [19]: 1.08 M⁻¹ s⁻¹
ki/Ki [20]: 6.8 M⁻¹ s⁻¹
ki/Ki [21]: 1.2 M⁻¹ s⁻¹
ki/Ki [22]: 7.07 M⁻¹ s⁻¹
ki/Ki [23]: 6.83 M⁻¹ s⁻¹

CCOC(=O)[C@@H]1[C@@H](C(=O)OCC)N1C(=O)[C@H](C)NC(=O)OCc1ccccc1
ki/Ki [24]: 1.12 M⁻¹ s⁻¹
Ki [25]: Not Active
ki/Ki [26]: 5.08 M⁻¹ s⁻¹
ki/Ki [27]: 1.22 M⁻¹ s⁻¹
Ki [28]: 160 µM
